The values that follow come from ChEMBL document CHEMBL1131631, “Piperazinyl oxazolidinone antibacterial agents containing a pyridine, diazene, or triazene heteroaromatic ring” (1998).

Experiment [1] relates to Staphylococcus aureus. Put plainly: Minimum inhibitory concentration against Staphylococcus aureus UC9213. The class given is functional. In outline: (§1)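 MIC in µg/mL. S. aureus UC 9213 is methicillin-susceptible, and S. aureus UC 6685 and S. epidermidis UC 12084 are methicillin-resistant. E. faecalis UC 9217 and S. pneumoniae UC 9912 were also tested.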
The test system of experiment [2] is Staphylococcus aureus. Kind of experiment: compound was tested against Staphylococcus aureus UC9213 after po administration. The class given is functional. In outline: (§2)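 Lethal systemic S. aureus infection in mice, with oral dosing. The ED50 is the dose in mg/kg body weight per dose that reduces mortality by 50%. The 95% confidence limits are −50% and +100% of the nominal value.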

Experiment [3] deals with Caco-2. Kind of experiment: (§3) permeability assessment across a monolayer of caco-2 cells in presence of GSH in aqueous base. Type of experiment: functional, Homo sapiens.
Experiment [4] has as its system Staphylococcus aureus. Put plainly: Minimum inhibitory concentration against Staphylococcus aureus UC6685. Type of experiment: functional. The gist of the method: as §1
Experiment [5] relates to Streptococcus pneumoniae. Kind of experiment: MIC activity against Streptococcus pneumoniae UC9912. Type of experiment: functional. The gist of the method:
as §1

Experiment [6] has as its system Staphylococcus aureus. Put plainly: compound was tested against Staphylococcus aureus UC9213 the eperezolid administered positive control expressed as ED50 values. Type of experiment: functional. The gist of the method:
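Eperezolid was given orally in the same lethal systemic mouse S. aureus trial as the test agents. The ED50 is the mg/kg/dose that reduces mortality by 50%.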

Experiment [7] deals with Caco-2. Kind of experiment: (§4) permeability assessment across […]. The class given is functional, Homo sapiens.
Experiment [8] concerns Enterococcus faecalis. Put plainly: Minimum inhibitory concentration against Enterococcus faecalis UC9217. Type of experiment: functional. In outline: as §1
The subject of experiment [9] is Caco-2. Put plainly: (§5) permeability assessment across a monolayer of caco-2 cells in absence of GSH in aqueous base. The class given is functional, Homo sapiens. In general terms: Passage across Caco-2 layers is used to estimate intestinal permeability.
Experiment [10] deals with Staphylococcus epidermidis. Put plainly: Minimum inhibitory concentration against Staphylococcus epidermis UC12084. Type of experiment: functional. The gist of the method: as §1
Experiment [11] concerns Streptococcus pneumoniae. Kind of experiment: Minimum inhibitory concentration Streptococcus pneumoniae UC9912. The class given is functional. In outline:
as §1

The test system of experiment [12] is Caco-2. The description is as §4. The class given is functional.
The test system of experiment [13] is Caco-2. The description is as §3. Type of experiment: functional.
In experiment [14] the test system is Caco-2. The experiment is described as §5. Type of experiment: functional.
In experiment [15] the test system is Caco-2. Described as §4. Type of experiment: functional. This is another data set of the same source.
Experiment [16] relates to Mus musculus. Kind of experiment: Compound was tested against Staphylococcus aureus UC9213 after po administration in mouse. The class given is functional. The gist of the method:
as §2

For experiment [17], the system named is Mus musculus. Kind of experiment: compound was tested against Staphylococcus aureus UC9213 the vancomycin administered (sc) in mouse positive control expressed as ED50 values. The class given is functional.

≈ marks a conversion by molar mass, not a printed value. Some results are limits rather than exact numbers.

The term MIC denotes the lowest concentration that inhibits growth of the organism. A low value points to inhibition by little substance. What is called ED50 is the dose at which the effect has come halfway, by size or by number of responders. High values mean a need for a large dose, low ones an effect at a small dose. With `CC(=O)NC[C@H]1CN(c2ccc(N3CCN(c4ccnc(Cl)n4)CC3)c(F)c2)C(=O)O1`, the MIC was 2 µg/mL (≈ 4.46 µM) in experiment [1]; 1 µg/mL (≈ 2.23 µM) in experiment [4]; 0.5 µg/mL (≈ 1.11 µM) in [5]; 1 µg/mL (≈ 2.23 µM) in experiment [8]; 0.5 µg/mL (≈ 1.11 µM) in experiment [10]. For the same molecule, the ED50 in experiment [2] was 14.6 mg/kg; in experiment [6], 1.8 mg/kg. In addition, the “[A]” value in experiment [3] and in experiment [9] was 17 µM each time. Further, in experiment [7], the “[EA]” value came to 50 µM.
Consider `CC(=O)NC[C@H]1CN(c2ccc(N3CCN(c4cccc(Br)n4)CC3)c(F)c2)C(=O)O1`, for which the MIC in experiment [1] stood at 2 µg/mL (≈ 4.06 µM); in experiment [4], 1 µg/mL (≈ 2.03 µM); in experiment [8] it was 1 µg/mL (≈ 2.03 µM); in experiment [11], 0.5 µg/mL (≈ 1.02 µM); in [10], 0.5 µg/mL (≈ 1.02 µM). For the same molecule, the ED50 was more than 20 mg/kg in [2] and 2.7 mg/kg in experiment [6]. Further, the “[A]” value in [3] and in experiment [9] was 2.6 µM each time. Also, the “[EA]” value in [7] came out at 50 µM.
In the case of `CC(=O)NC[C@H]1CN(c2ccc(N3CCN(c4cnnc(Cl)c4Cl)CC3)c(F)c2)C(=O)O1`, the minimum inhibitory concentration (MIC) in experiment [1] worked out at 2 µg/mL (≈ 4.14 µM); in experiment [4], 2 µg/mL (≈ 4.14 µM); in experiment [8] it was 2 µg/mL (≈ 4.14 µM); in experiment [11], 0.5 µg/mL (≈ 1.03 µM); in experiment [10], 1 µg/mL (≈ 2.07 µM). The ED50 in experiment [2] was more than 20 mg/kg; in experiment [6], 3.2 mg/kg. In addition, the “[EA]” value in experiment [12] was determined as 0 µM; in [15], 50 µM. The “[A]” value in [13] and in experiment [14] was 34 µM throughout.
As to `CC(=O)NC[C@H]1CN(c2ccc(N3CCN(C(=O)CO)CC3)c(F)c2)C(=O)O1` [EPEREZOLID], the MIC in experiment [1] turned out to be 4 µg/mL (≈ 10.1 µM); in [4], 1 µg/mL (≈ 2.54 µM); in experiment [8], 2 µg/mL (≈ 5.07 µM); in experiment [11] it was 0.5 µg/mL (≈ 1.27 µM); in experiment [10], 0.5 µg/mL (≈ 1.27 µM). The median effective dose (ED50) in [16] turned out to be 1.9 mg/kg; in experiment [17], 3.9 mg/kg.
Turning to `CC(=O)NC[C@H]1CN(c2ccc(N3CCOCC3)c(F)c2)C(=O)O1` [LINEZOLID], the ED50 in [16] was found to be 5.6 mg/kg; in [17] it was 3.9 mg/kg. The molecule also had an MIC in [10] of 1 µg/mL (≈ 2.96 µM).
